Legend:
LTR-IV G4 [1] = experiment: SPR analysis; design: species or system HIV-1; settings: read-out: KD LTR-IV G4 (SPR); 25 °C, HEPES-KCl buffer, 1:1 binding model
Outline: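 5′-biotinylated oligonucleotides folded (95 °C for 5 min, cooled to room temperature), diluted to 30 nM and captured on a streptavidin chip to about 500 RU, with an empty reference cell. Running buffer was 0.01 M HEPES pH 7.4, 0.2 M KCl, 3 mM EDTA. Test compound run at 25–200 nM, 30 μL/min, with 280 s contact and 360 s dissociation. Surface regenerated with 10 mM glycine pH 2.0. Sensorgrams buffer-corrected and fitted to a 1:1 model. At least two independent runs, χ2 below 0.2.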

HIV-1 NL4-3 strain [2] = experiment: Antiviral assay in HIV-1 infected TZM-bl cells; type: cell-based; settings: for IC50: read-out: IC50 HIV-1 strain NL4-3, MOI 0.5, 48 h, LTR-luciferase signal; for SI HIV-1 strain NL4-3: CC50 value/IC50 value
Outline: (§1)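 TZM-bl cells (HeLa expressing CD4 and CCR5, with LTR-driven luciferase and β-galactosidase) were seeded at 1 ×10^4 cells/well in DMEM/10% FBS and left to adhere overnight. Cells were infected with HIV-1 NL4-3 or BaL at MOI 0.5, treated with serial dilutions of test compound, and incubated at 37 °C for 48 h. IC50 was taken as 50% inhibition of LTR-luciferase signal. CC50 came from parallel MTT on mock-infected cells. SI = CC50/IC50.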

Cytotoxicity assay = type: cell-based; settings: human, uninfected (mock-infected) TZM-bl cells
Outline: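 Run in parallel with the antiviral assay, under the same conditions but on uninfected TZM-bl cells (1 ×10^4 cells/well, seeded overnight, test compound in serial dilution, 37 °C, 48 h). Viability was read by MTT absorbance. CC50 was the concentration that reduced absorbance of mock-infected cells by 50%.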

HIV-1 NL4-3 strain [3] = settings: previous work ref 27, 30; cited from earlier work
TZM-bl cells = settings: values previously reported ref 27; cited from earlier work
HIV-1 NL4-3 = experiment: HIV-1 entry assay; type: cell-based; settings: TZM-bl cells, virus production at 31 h pi; 2 50–100 nM, AZT 0.5 μg/mL, DS 100 μg/mL
Outline: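 TZM-bl cells (HeLa stably expressing CD4, CCR5 and HIV-1 LTR-driven luciferase) were grown in DMEM/10% FBS. Cells were seeded at 1 × 10^4 per well and allowed to adhere overnight, then infected with HIV-1 NL4-3 at MOI 0.5 and kept at 37 °C. Test compound or reference agents were added at 0, 1 or 2 h pi. At 31 h cells were PBS-washed and virus production was read as LTR-luciferase RLU.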

LTR-IV G4 [4] = experiment: FRET melting assay; type: binding, HIV-1
Outline: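 Oligonucleotide labelled with FAM at the 5′ end and TAMRA at the 3′ end, 0.25 μM, folded in lithium cacodylate buffer with 100 mM potassium, plus equimolar test compound. After equilibration at 4 °C, FAM emission was followed from 30 to 95 °C at 1 °C/min. Profiles were normalized, and Tm was the temperature at 0.5 normalized fluorescence.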

HIV-1 BaL strain = experiment: Antiviral assay in HIV-1 infected TZM-bl cells; type: cell-based
Outline: as §1

[5] = cited from earlier work

Compound | Kd (LTR-IV G4 [1]) | IC50 (HIV-1 NL4-3 strain [2]) | CC50 (Cytotoxicity assay) | SI HIV-1 strain NL4-3 (HIV-1 NL4-3 strain [2]) | further results
CN(C)CCCn1c(=O)c2cc(Br)c3c(=O)n(CCCN(C)C)c(=O)c4c5[nH]c6ccc([N+](=O)[O-])cc6[nH]c5c(c1=O)c2c34 [Compound 5] | 5.9 nM | 23 ± 1.3 nM | 439 ± 10.7 nM |  | 
CN(C)c1ccc(Nc2c3ccc(NC(=O)CCN4CCCC4)cc3nc3cc(NC(=O)CCN4CCCC4)ccc23)cc1.Cl.Cl.Cl [Compound 1, BRACO-19] |  |  |  | >3.5 | IC50 (virus production in infected cells) (HIV-1 NL4-3 strain [3]): low μM range; average selectivity index (SI) (HIV-1 NL4-3 strain [3]): 12; CC50 (TZM-bl cells): > 12000 nM
dextran sulfate [DS] |  |  |  |  | antiviral activity as a function of time of addition (0, 1, 2 h pi) (HIV-1 NL4-3): exhibited antiviral effect only when added at 0 h pi
CN(C)CCCn1c(=O)c2cc(Br)c3c(=O)n(CCCN(C)C)c(=O)c4c5[nH]c6ccccc6[nH]c5c(c1=O)c2c34 [Compound 3] | 6.6 nM | 15.7 ± 2.1 nM | 343 ± 32.2 nM |  | stabilization (ΔTm, FRET) at 4-fold c-exNDI:DNA molar ratio (LTR-IV G4 [4]; 4-fold c-exNDI:DNA molar ratio, 25 °C is the maximum increase measurable, data not shown): above 25 °C; difference in stabilization of LTR-IV G4s vs hTel G4 (LTR-IV G4 [4]; FRET, equimolar amounts): ≥ 6 °C; SI HIV-1 strain BaL (HIV-1 BaL strain; CC50 value/IC50 value): 11; IC50 (HIV-1 BaL strain; read-out: IC50 HIV-1 strain BaL, MOI 0.5, 48 h, LTR-luciferase signal): 32.5 ± 7.1 nM
CN(C)CCCn1c(=O)c2cc(Br)c3c(=O)n(CCCN(C)C)c(=O)c4c5[nH]c6ncccc6[nH]c5c(c1=O)c2c34 [Compound 8] |  |  | 458 ± 54 nM | 7.2 | 
CN(C)CCCn1c(=O)c2cc(Br)c3c(=O)n(CCCN(C)C)c(=O)c4c5[nH]c6ccc(C(=O)O)cc6[nH]c5c(c1=O)c2c34 [Compound 7] | 21.6 nM |  | > 5000 nM | >6 | pKa of the (CH2)3NHMe2+ moieties [5]: > 8.1

From publication PMC4690987 (Journal of Medicinal Chemistry, 2015)
